# Source: ChEMBL document CHEMBL3351926, “Altertoxins with potent anti-HIV activity from Alternaria tenuissima QUE1Se, a fungal endophyte of Quercus emoryi” (Bioorg Med Chem, 2014)
# Activity calls are given as the source filed them. No cut-off for these calls is given here.
# Tests used:
# [1] = test system: Human immunodeficiency virus 1; experiment: Antiviral activity against HIV1 infected in human A3.01 cells assessed as inhibition of viral replication; assay type: functional, organism-based
# How it was run: (§1)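 A3.01 T cells were infected with HIV-1 LAV in the presence of decreasing compound concentrations, lowered until viral replication reappeared. Virus in culture supernatants was measured by reverse transcriptase assay 9 days post-infection, the peak day for the untreated control. Replication was expressed as % of the untreated (concentration 0) control. Results are the mean and standard deviation of duplicate determinations, and IC50 was read from the dose–response curves.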
# [2] = test system: Human immunodeficiency virus 1; experiment: Antiviral activity against HIV1 infected in human A3.01 cells assessed as complete inhibition of viral replication at 1.50 uM; assay type: functional, organism-based; how it was run: as §1
# [3] = test system: Human immunodeficiency virus 1; experiment: Antiviral activity against HIV1 infected in human A3.01 cells assessed as inhibition of viral replication at 1.5 ug/ml; assay type: functional
# How it was run: (§2)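 A3.01 T lymphocytes were infected with HIV-1 LAV in the presence of compound at a single concentration, 1.5 or 0.5 μg/mL, chosen from the A3.01 cytotoxicity data. Supernatant virus was measured by reverse transcriptase assay, and inhibition was scored on the peak day of virus production. Controls were DMSO at a matching concentration, AZT at 10 and 20 μM, untreated infected cells and mock cells.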
# [4] = Therapeutic index, ratio of CC50 for human A3.01 cells to IC50 for HIV1 infected in human A3.01 cells; assay type: cell-based; conditions: A3.01 cells (uninfected for CC50; HIV1-infected for IC50)
# How it was run: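 The index was calculated from A3.01 cytotoxicity data together with the IC50 for HIV-1 LAV replication in A3.01 cells. Replication was measured by supernatant reverse transcriptase assay 9 days post-infection on dose–response curves run in duplicate.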
# [5] = test system: Human immunodeficiency virus 1; experiment: Antiviral activity against HIV1 infected in human A3.01 cells assessed as complete inhibition of viral replication at 20 uM; assay type: functional, organism-based
# How it was run: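 Human A3.01 T-lymphocytes infected with HIV-1 LAV strain while exposed to compound. Virus levels in culture supernatants measured by reverse transcriptase assay. Inhibition read on peak day of virus production, 9 days post-infection in the untreated control. Compared against untreated infected cells, DMSO vehicle at matching concentration, and uninfected mock cells.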
# [6] = test system: Human immunodeficiency virus 1; experiment: Antiviral activity against HIV1 infected in human A3.01 cells assessed as complete inhibition of viral replication at 2.20 uM; assay type: functional, organism-based; how it was run: as §1
# [7] = test system: Human immunodeficiency virus 1; experiment: Antiviral activity against HIV1 infected in human A3.01 cells assessed as inhibition of viral replication at 0.5 ug/ml; assay type: functional; how it was run: as §2
SMILES,IC50 [1] [µM],inhibition [2],inhibition at 1.5 µg/mL [3] [%],selectivity ratio [4],inhibition [5],inhibition [6],inhibition at 0.5 µg/mL [7] [%]
O=C1c2c(O)ccc3c2[C@H](c2ccc(O)c4c2[C@H]3[C@H]2O[C@H]2C4=O)[C@H]2O[C@@H]12,0.29,Active,97,15,,,
Cc1cn([C@H]2C[C@H](N=[N+]=[N-])[C@@H](CO)O2)c(=O)[nH]c1=O,,,,,Active,,
O=C1C=C[C@H]2c3c(ccc(O)c31)-c1ccc(O)c3c1[C@H]2[C@H]1O[C@H]1C3=O,,,33,,,,
O=C1C[C@H](O)[C@@H]2c3c(ccc(O)c31)-c1ccc(O)c3c1[C@@]2(O)CCC3=O [ALTERTOXIN I],1.42,,97,3,,Active,
O=C1C[C@@H](O)[C@H]2c3c(ccc(O)c31)-c1ccc(O)c3c1[C@H]2[C@H]1O[C@H]1C3=O,0.09,,97,50,,,
O=C1CC[C@]2(O)c3c(ccc(O)c31)-c1ccc(O)c3c1[C@H]2[C@H]1O[C@H]1C3=O,0.21,,,6.5,,,97
